Series [1] relates to NCI-H1299. The series can be described thus: Antiproliferative activity against human NCI-H1299 cells after 48 hrs by MTS assay. It is filed as functional, cell-based. As to conditions: NCI-H1299, 48 h. In outline: (§1)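 Cells kept in RPMI 1640 with 9% FBS at 37°C, 5% CO2. 5000 cells/well seeded, left 12 h, then exposed to a range of compound concentrations or DMSO (negative control) for 48 h. MTS added, 3 h at 37°C, absorbance read at 490 nm. IC50 ± SD.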

Series [2] has as its target T1, Pyruvate kinase PKM (Homo sapiens, UniProt P14618). The series can be described thus: Inhibition of recombinant human N-terminal His-tagged PKM2 expressed in Escherichia coli BL21 preincubated for 15 mins followed by PEP/NADH addition measured at 30 secs interval for 3 to 6 mins by fluorescent PK-LDH assay. A digest of the protocol: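 Human PKM2 with an N-terminal His tag, expressed in E. coli BL21 and Ni-agarose purified. Enzyme and compound preincubated 15 min in 50 mM Tris–HCl pH 7.5, 10 mM KCl, 5 mM MgCl2. NADH fluorescence read kinetically every 30 s for 3–6 min. IC50.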

Another series deals with HCT-116. Description: Antiproliferative activity against human HCT116 cells after 48 hrs by MTS assay. It is filed as functional, cell-based. Conditions: HCT-116, 48 h. In outline:
as §1
(Formazan colour is commonly taken as a measure of viable cells.)

For a further series, the system named is HeLa. Description: Antiproliferative activity against human HeLa cells after 48 hrs by MTS assay. Type of series: functional, cell-based. A digest of the protocol: as §1
Series [3] in a line: Selectivity index, ratio of IC50 for human BEAS2B cells to IC50 for human NCI-H1299 cells. Type of series: toxicity. As to conditions: BEAS2B cells and NCI-H1299 cells, read-out: Ratio IC50.
For a further series, the system named is BEAS-2B. The series can be described thus: Cytotoxicity against human BEAS2B cells assessed as reduction in cell viability after 48 hrs by MTS assay. Type of series: cell-based. In outline:
as §1

Series [4] deals with T1, Pyruvate kinase PKM. Description: Inhibition of recombinant human N-terminal His-tagged PKM1 expressed in Escherichia coli BL21 preincubated for 15 mins followed by PEP/NADH addition measured at 30 secs interval for 3 to 6 mins by fluorescent PK-LDH assay. A digest of the protocol: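 Human PKM1 with an N-terminal His tag, expressed in E. coli BL21 and Ni-agarose purified. Activity measured by PK–LDH coupling, with pyruvate formation tracked as NADH depletion by fluorescence in kinetic mode. IC50.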
Target sequence in this assay (P14618 whole entry): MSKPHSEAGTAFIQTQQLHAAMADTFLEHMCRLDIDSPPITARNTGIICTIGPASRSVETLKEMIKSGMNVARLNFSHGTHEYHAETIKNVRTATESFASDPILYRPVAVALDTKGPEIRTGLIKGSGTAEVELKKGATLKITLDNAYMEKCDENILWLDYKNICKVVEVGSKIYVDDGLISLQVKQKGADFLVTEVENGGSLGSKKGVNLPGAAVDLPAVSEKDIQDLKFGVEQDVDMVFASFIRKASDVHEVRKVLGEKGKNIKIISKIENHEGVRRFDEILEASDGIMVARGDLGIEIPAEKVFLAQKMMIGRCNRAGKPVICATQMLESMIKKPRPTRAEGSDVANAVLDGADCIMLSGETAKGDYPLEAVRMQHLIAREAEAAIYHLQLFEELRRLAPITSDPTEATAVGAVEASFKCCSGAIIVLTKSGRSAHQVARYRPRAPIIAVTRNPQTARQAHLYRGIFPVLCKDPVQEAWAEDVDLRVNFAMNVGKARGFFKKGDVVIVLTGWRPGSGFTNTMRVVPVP

The species entered for series [5] is Homo sapiens. The series can be described thus: Selectivity ratio of IC50 for recombinant human N-terminal His-tagged PKM1 expressed in Escherichia coli BL21 to IC50 for recombinant human N-terminal His-tagged PKM2 expressed in Escherichia coli BL21.
Series [6] is filed under the species Homo sapiens. The series can be described thus: Selectivity ratio of IC50 for recombinant human N-terminal His-tagged PKL expressed in Escherichia coli to IC50 for recombinant human N-terminal His-tagged PKM2 expressed in Escherichia coli BL21.
A further series addresses Pyruvate kinase PKLR (Homo sapiens, UniProt P30613). Description: Inhibition of recombinant human N-terminal His-tagged PKL expressed in Escherichia coli preincubated for 15 mins followed by PEP/NADH addition measured at 30 secs interval for 3 to 6 mins by fluorescent PK-LDH assay.
Series [7] has as its system NCI-H1299. Description: Antiproliferative activity against human NCI-H1299 cells after 48 hrs in presence of PKM2 activator FBP by MTS assay. It is filed as functional, cell-based. Conditions: NCI-H1299, 48 h. A digest of the protocol:
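H1299 cells in RPMI 1640 with 9% FBS at 37°C, 5% CO2. 5000 cells/well, 12 h attachment, then 48 h treatment at graded concentrations with FBP (100 µM) added. MTS read-out (3 h, 37°C, A490). IC50 ± SD.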

Structures are written as SMILES. pIC50: −log10 of the molar value. Some results are limits rather than exact numbers.

Chain of Pyruvate kinase PKLR (P30613 whole entry): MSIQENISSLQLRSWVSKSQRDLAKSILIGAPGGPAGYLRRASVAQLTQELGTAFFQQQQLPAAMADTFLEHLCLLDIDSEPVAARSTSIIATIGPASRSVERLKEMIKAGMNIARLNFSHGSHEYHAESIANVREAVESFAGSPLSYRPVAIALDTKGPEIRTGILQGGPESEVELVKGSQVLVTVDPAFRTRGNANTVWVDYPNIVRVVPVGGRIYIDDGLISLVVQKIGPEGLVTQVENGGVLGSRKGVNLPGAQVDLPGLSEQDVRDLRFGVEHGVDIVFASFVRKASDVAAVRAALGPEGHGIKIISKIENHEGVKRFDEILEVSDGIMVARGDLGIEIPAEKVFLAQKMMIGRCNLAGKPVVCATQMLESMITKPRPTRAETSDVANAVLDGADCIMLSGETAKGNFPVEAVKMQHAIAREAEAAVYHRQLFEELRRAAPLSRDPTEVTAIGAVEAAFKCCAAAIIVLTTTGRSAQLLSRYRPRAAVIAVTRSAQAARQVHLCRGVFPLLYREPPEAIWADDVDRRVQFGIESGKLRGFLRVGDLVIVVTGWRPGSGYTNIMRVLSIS

In the case of `CC1=C(CSC(=S)NCc2ccccc2)C(=O)c2ccccc2C1=O`, the pIC50 (as a rule, the IC50 on a negative log10 scale, so that one unit is a factor of ten) in the series with NCI-H1299 [1] is 5.32; on Pyruvate kinase PKM [2] it was 5.66; with HCT-116, 5.76; with HeLa, 5.89.

Regarding `CC1=C(CSC(=S)N2CCN(C(C)C)CC2)C(=O)c2ccccc2C1=O`, the pIC50 was 5.39 with NCI-H1299 [1], below 4.70 at Pyruvate kinase PKM [2], 5.71 in the series with HCT-116 and 5.66 in the series on HeLa.

On to `CC1=C(CSC(=S)N2CCCC2)C(=O)c2ccccc2C1=O`, for which the pIC50 was 5.79 in the series with NCI-H1299 [1], 4.70 on Pyruvate kinase PKM [2], 5.84 in the series on HCT-116 and 6.06 in the series with HeLa.

For `CCN(CC)CCNC(=S)SCC1=C(C)C(=O)c2ccccc2C1=O`, the pIC50 in the series on NCI-H1299 [1] is 5.40; at Pyruvate kinase PKM [2], below 4.70; in the series with HCT-116, 5.47; in the series on HeLa it was 5.24.

For `CC1=C(CSC(=S)N(C)C2CCCCC2)C(=O)c2ccccc2C1=O`, the pIC50 with NCI-H1299 [1] is 4.95; at Pyruvate kinase PKM [2] it was 5.29; with HCT-116, 4.97; with HeLa it was 4.87.

As to `CC1=C(CSC(=S)N2CCSC2)C(=O)c2ccccc2C1=O`, the pIC50 is 5.48 in the series on NCI-H1299 [1], 5.28 at Pyruvate kinase PKM [2], 5.76 with HCT-116 and 5.71 with HeLa.

With `CC1=C(CSC(=S)N2CCSCC2)C(=O)c2ccccc2C1=O`, the selectivity ratio in [3] was determined as 8.6. Besides, the pIC50 in the series with NCI-H1299 [1] was 5.92; with BEAS-2B it was 4.98; at Pyruvate kinase PKM [2] it was 5.23; in the series on HCT-116 it was 6.05; in the series with HeLa it was 6.49.

For `CCCN(CCC)C(=S)SCc1cc(OC)c2ccccc2c1OC`, the pIC50 in the series on NCI-H1299 [1] was below 4.70; on Pyruvate kinase PKM [2] it was 4.81; in the series with HCT-116, below 4.70; with HeLa, below 4.70.

Turning to `CC(=O)N1CCN(C(=S)SC2=C(C)C(=O)c3ccccc3C2=O)CC1`, the pIC50 with NCI-H1299 [1] was 5.18; on Pyruvate kinase PKM [2] it was below 4.70; in the series with HCT-116, 5.31; in the series on HeLa it was 4.97.

For the compound `O=C1C=C(CSC(=S)N2CCN(c3ccccc3)CC2)C(=O)c2ccccc21`, the pIC50 on Pyruvate kinase PKM [4] was 5.20; in the series on NCI-H1299 [1], 5.06; on Pyruvate kinase PKM [2], 5.85; in the series on HCT-116, below 4.70; at Pyruvate kinase PKLR it was 5.42; in the series on HeLa it was below 4.70. For the same compound, at Pyruvate kinase PKM [2], the inhibition entry is “Dose-dependent effect”. Besides, the Ratio IC50 in the series listed under Homo sapiens [5] was determined as 4.5; in the series listed under Homo sapiens [6] it was 2.7.

Regarding `CCCN(CCC)C(=S)SC1=C(C)C(=O)c2ccccc2C1=O`, the pIC50 is 4.81 in the series on NCI-H1299 [1], 5.00 at Pyruvate kinase PKM [2], 5.37 in the series on HCT-116 and below 4.70 in the series on HeLa.

For `CC1=C(CSC(=S)NCc2cccnc2)C(=O)c2ccccc2C1=O`, the pIC50 is 5.97 in the series with NCI-H1299 [1], below 4.70 at Pyruvate kinase PKM [2], 6.74 in the series on HCT-116 and 6.42 in the series with HeLa.

As to `O=C1C=C(CSC(=S)N2CCCCC2)C(=O)c2ccccc21`, in series [3], the selectivity ratio is 9.4. Also, the pIC50 in the series with NCI-H1299 [1] is 5.69; in the series with BEAS-2B it was 4.71; on Pyruvate kinase PKM [2], 5.76; in the series on HCT-116 it was 5.63; with HeLa, 6.04.

As to `CC1=C(CSC(=S)NN2CCN(C)CC2)C(=O)c2ccccc2C1=O`, the pIC50 is below 4.70 in the series with NCI-H1299 [1], below 4.70 on Pyruvate kinase PKM [2], 5.70 in the series with HCT-116 and 5.41 in the series with HeLa.

For the compound `CC1=C(CSC(=S)NN2CCCCC2)C(=O)c2ccccc2C1=O`, the pIC50 in the series with NCI-H1299 [1] was 5.36; on Pyruvate kinase PKM [2], below 4.70; in the series on HCT-116, 5.13; in the series on HeLa, 4.98.

Consider `CC1=C(CSC(=S)N2CCN(C)CC2)C(=O)c2ccccc2C1=O`, for which the pIC50 in the series on NCI-H1299 [1] was 5.61; at Pyruvate kinase PKM [2], 4.85; with HCT-116, 5.55; with HeLa it was 5.80.

In the case of `CNC(=S)SCC1=C(C)C(=O)c2ccccc2C1=O`, the pIC50 in the series with NCI-H1299 [1] was 5.27; at Pyruvate kinase PKM [2] it was below 4.70; in the series with HCT-116 it was 5.34; in the series with HeLa it was 5.08.

For `CC1=C(CSC(=S)NCc2ccncc2)C(=O)c2ccccc2C1=O`, the pIC50 in the series with NCI-H1299 [1] was 6.17; at Pyruvate kinase PKM [2] it was below 4.70; in the series on HCT-116, 6.23; with HeLa it was 6.30.

Take `CC1=C(CSC(=S)N(CCO)CCO)C(=O)c2ccccc2C1=O`: the pIC50 was 5.71 with NCI-H1299 [1], below 4.70 at Pyruvate kinase PKM [2], 5.65 in the series with HCT-116 and 5.32 in the series with HeLa.

As to `CC1=C(SC(=S)N2CCCCC2)C(=O)c2ccccc2C1=O`, the pIC50 with NCI-H1299 [1] is 4.99; at Pyruvate kinase PKM [2], 5.31; in the series with HCT-116 it was 5.45; with HeLa, 5.89.

Take `CC1=C(CSC(=S)NCc2ccccn2)C(=O)c2ccccc2C1=O`: the pIC50 is 5.35 in the series with NCI-H1299 [1], below 4.70 on Pyruvate kinase PKM [2], 5.27 in the series with HCT-116 and 5.17 in the series on HeLa.

For `CC1=C(CSC(=S)N2CC(C)OC(C)C2)C(=O)c2ccccc2C1=O` (stereo not drawn), the pIC50 is 5.83 with NCI-H1299 [1], 4.93 at Pyruvate kinase PKM [2], 5.96 with HCT-116 and 6.06 with HeLa.

Turning to `C=CCN(CC=C)C(=S)SCC1=C(C)C(=O)c2ccccc2C1=O`, the pIC50 with NCI-H1299 [1] was 5.49; on Pyruvate kinase PKM [2], 4.85; in the series with HCT-116, 5.66; with HeLa, 5.94.

Turning to `CC1=C(CSC(=S)N2CCOCC2)C(=O)c2ccccc2C1=O`, the pIC50 in the series with NCI-H1299 [1] was 5.91; at Pyruvate kinase PKM [2], 4.82; in the series on HCT-116, 6.10; in the series with HeLa, 6.02.

For the compound `CC(=O)N1CCN(C(=S)SCC2=C(C)C(=O)c3ccccc3C2=O)CC1`, the pIC50 with NCI-H1299 [1] is 5.33; on Pyruvate kinase PKM [2], below 4.70; in the series on HCT-116, 5.68; with HeLa it was 5.45.

As to `O=C1C=C(CSC(=S)N2CCOCC2)C(=O)c2ccccc21`, the pIC50 in the series with NCI-H1299 [1] was 5.24; at Pyruvate kinase PKM [2], 5.37; in the series on HCT-116 it was 5.43; with HeLa, 5.62.

Take `CC(C)=CC[C@@H](O)C1=CC(=O)c2c(O)ccc(O)c2C1=O` [SHIKONIN]: the selectivity ratio in [3] worked out at 2.9. Besides, the pIC50 in the series on NCI-H1299 [1] was 5.73; in the series with BEAS-2B it was 5.27; in the series on HCT-116, 5.74; with HeLa, 5.61. Also, the Ratio IC50 is 1.5 in the series filed under Homo sapiens [5] and 4.5 in the series filed under Homo sapiens [6].

With `CCN(CC)C(=S)SCC1=CC(=O)c2ccccc2C1=O`, the negative logarithm of the IC50 (pIC50) in the series with NCI-H1299 [1] was 5.72; on Pyruvate kinase PKM [2] it was 5.59; with HCT-116, 5.74; in the series on HeLa it was 6.29.

Take `CCCCN(CCCC)C(=S)SCC1=C(C)C(=O)c2ccccc2C1=O`: the negative logarithm of the IC50 (pIC50) in the series on NCI-H1299 [1] is 5.19; on Pyruvate kinase PKM [2], 5.34; in the series on HCT-116 it was 4.96; with HeLa it was 4.73.

As to `CCN(CC)C(=S)SCC1=C(C)C(=O)c2ccccc2C1=O`, the selectivity ratio in series [3] was 17. In addition, the pIC50 in the series with NCI-H1299 [1] was 6.05; in the series with BEAS-2B, 4.82; at Pyruvate kinase PKM [2], 5.06; in the series on NCI-H1299 [7] it was 5.80; with HCT-116 it was 6.39; in the series on HeLa, 6.41.

For the compound `CCCN(CCC)C(=S)SCC1=C(C)C(=O)c2ccccc2C1=O`, the pIC50 is 5.37 with NCI-H1299 [1], 5.17 on Pyruvate kinase PKM [2], 5.22 in the series with HCT-116 and 4.92 with HeLa.

With `CC1=C(SC(=S)N2CCOCC2)C(=O)c2ccccc2C1=O`, the pIC50 with NCI-H1299 [1] is 5.49; on Pyruvate kinase PKM [2] it was 5.07; in the series with HCT-116, 5.64; in the series on HeLa, 5.67.

(Values after ChEMBL document CHEMBL4118079, “Discovery of novel naphthoquinone derivatives as inhibitors of the tumor cell specific M2 isoform of pyruvate kinase” (Eur J Med Chem, 2017).)
